Data from PubChem BioAssay AID720543 (The Scripps Research Institute Molecular Screening Center, 2013).
Among all 370,000 compounds or so, about 2,000 (0.54%) were called active.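 Rule for the calls: active = inhibition exceeding the mean over every tested compound plus 3 SD (cut at about 30% in these data); inactive = the rest.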 Many of the other results were omitted from the sample, so actives are more common in it than they were.

Each compound was assayed against (Lyso)-N-acylphosphatidylethanolamine lipase (Mus musculus) (UniProt Q8VD66) (assay: mouse ABHD4 hydrolase activity blockers – biochemical, fluorescence polarization, primary screen (AID 720543)). Conditions: purified mABHD4, FP-Rh probe fluorescence polarization; at 8.92 µM; active compounds read high.
How it was run: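 Assay system: mouse ABHD4 enzyme, wild type / Also added: fluorescent activity-based probe FP-Rh / Doses: single nominal dose of 8.92 µM, 0.89% DMSO final / Timing: 45 min compound pre-incubation plus 60 min probe step, 25 °C / Signal: FP readout, ex 525 nm / em 598 nm / Control set: S159A mutant/DMSO as 100%, compound-well median as 0%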

Chain of (Lyso)-N-acylphosphatidylethanolamine lipase (Mus musculus) (Q8VD66 whole entry, looked up): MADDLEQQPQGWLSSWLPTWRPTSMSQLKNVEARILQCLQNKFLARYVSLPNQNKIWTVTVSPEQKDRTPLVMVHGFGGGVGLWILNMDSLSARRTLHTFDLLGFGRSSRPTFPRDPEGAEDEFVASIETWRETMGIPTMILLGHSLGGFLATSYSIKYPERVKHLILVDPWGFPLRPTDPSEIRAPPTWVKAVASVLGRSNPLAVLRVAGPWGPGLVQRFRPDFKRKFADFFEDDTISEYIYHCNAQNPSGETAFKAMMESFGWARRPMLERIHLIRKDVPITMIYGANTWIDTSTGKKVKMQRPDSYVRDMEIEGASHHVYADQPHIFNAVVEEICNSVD

inhibition, inactive:
COc1ccc(-c2noc(C(C)NS(=O)(=O)c3ccc(NC(C)=O)cc3)n2)cc1 (configuration not stated) 0.4%
COC(=O)Cc1cc(=O)oc2c(C)c(O)ccc12 -0.82%
NC(=O)C1CCN(C(=O)c2cc(S(=O)(=O)N3CCN(c4ccccc4)CC3)ccc2Cl)CC1 6.55%
COC(=O)c1cc(N2CCNCC2)nc2ccccc12 1.72%
c1coc(CCNc2ncnc3ccc(-c4ccc5c(c4)OCO5)cc23)c1 -22.8%
COC(=O)c1ccc(CN(c2ccccc2OC)S(=O)(=O)c2cccs2)o1 4.33%
CC(NC(=O)C1CCCN(S(=O)(=O)c2ccc(-n3cnnn3)cc2)C1)c1ccc(F)cc1 (configuration not stated) -0.78%
O=C(CSc1nnc(-c2cccc(Cl)c2)n1Cc1ccco1)Nc1ccc(OCc2ccccc2)cc1 4.02%
CC1CN(/C=C/C(=O)C(F)(F)F)CC(C)O1 (configuration not stated) -3.37%
Cc1nc(CNc2ncnc3ccc(-c4ccc5c(c4)OCO5)cc23)cs1 -1.75%
CC(C)(C)OC(=O)NCCc1ccccc1/C=C/S(=O)(=O)NCc1ccc(F)cc1 14.8%
O=C(NCc1ccco1)C1CCCN(S(=O)(=O)c2cccc3nonc23)C1 (configuration not stated) 5.79%
CCc1ccc(-c2nn(-c3ccccc3C)cc2C(=O)N2CCN(C3CCS(=O)(=O)C3)CC2)cc1 (configuration not stated) 5.26%
CCOc1ccc2sc(NS(=O)(=O)c3ccc(N)cc3)nc2c1 16.3%
CC(=O)C1=C(C)NC(=O)NC1c1cc(Br)ccc1OCC#N (configuration not stated) 4.75%
CC(C)C[C@H](NC(=O)CC1CCCC1)C(=O)N1CCC[C@H]1C(=O)NCc1ccccc1 0.46%
Cc1cc(NS(=O)(=O)c2ccc(NC(=O)CSc3nnc(SCc4ccc(F)cc4)s3)cc2)nc(C)n1 -21.5%
Cc1cccc(C2C3=C(CCCC3=O)N=C3c4ccccc4C(=O)C32)c1 (configuration not stated) 25.7%
CCn1c(SCC(=O)Nc2cccc(F)c2)nnc1-c1cc2cc(Br)ccc2o1 -4.13%
Cc1ccc(S/C(=N\S(=O)(=O)c2ccc(Cl)cc2)c2ccccc2)cc1 7.36%
COc1ccccc1-c1n[nH]nc1C1=CC(=O)CC(C)(C)C1 -5.54%
O=C(Nc1cc(S(=O)(=O)Nc2ccc(Cl)cc2)ccc1O)c1ccc(F)cc1F -6.3%
O=C(C1CCN(S(=O)(=O)c2ccc(Br)s2)CC1)N1CCN(c2ccccc2)CC1 1.42%
CCCN1C(=O)c2[nH]nc(-c3ccccc3)c2C1c1ccccc1 (configuration not stated) -7.15%
CC(=O)Nc1ccc(OC[C@@H](O)CN2CCC(C(O)(c3ccccc3)c3ccccc3)CC2)cc1 -3.77%
COc1ccccc1NC(=O)CCC(=O)OC(C)C(=O)c1ccccc1 (configuration not stated) 4.06%
Cc1ccc(NS(=O)(=O)c2ccc3c(c2)n(C)c(=O)c(=O)n3C)c(C)c1 -1.8%
COC(=O)[C@@]12CCCCC=C1N(CCc1ccc(Cl)cc1)C(=O)[C@H]2CC(=O)NCc1ccc(OC)c(OC)c1 -1.49%
CCN(CC)C(=O)CC[C@H]1CC[C@]2(CCCN(Cc3ccc(Cl)cc3)C2)O1 -3.65%
Oc1ccc(N2CCN(C(=S)NCc3ccccc3)CC2)cc1 14.8%
FC(F)(F)c1cccc(NC(=S)OC2CCC23CCC(c2ccccc2)CC3)c1 (configuration not stated) -21.8%
CN(C)c1ccc(NC(=O)NC2CCCCN(Cc3ccc(Cl)cc3)C2=O)cc1 (configuration not stated) 14%
CSc1ccc(C=Nn2c(-c3ccc(F)cc3)n[nH]c2=S)cc1 0.61%
CC(=O)OCCN1CCCC12CCC(c1ccccc1)CC2 (configuration not stated) 0.33%
Nc1nc2c(ncn2[C@@H]2O[C@H](C(=O)N[C@@H](Cc3ccccc3)C(=O)NCc3ccccc3)[C@@H](O)[C@H]2O)c(=O)[nH]1 1.72%
O=C(NC(=S)Nc1ccc(Cl)c(C(=O)O)c1)c1cncc(Br)c1 -0.66%
Brc1c(CSc2nncc3ccccc23)nc2ccccn12 -3.21%
Cn1c(SCC(=O)N2CCOCC2)nnc1-c1ccc(NC(=O)c2ccccc2F)cc1 1.97%
Cc1ccc(S(=O)(=O)N(C)C)cc1NC(=O)c1n[nH]c(=O)c2ccccc12 -9.11%
COC(=O)c1[nH]c2ccc(Br)cc2c1NC(=O)Oc1ccccc1 -1.15%
O=S(=O)([N-]c1nc2ccccc2nc1-[n+]1ccc(Cc2ccccc2)cc1)c1ccc(Br)s1 7.29%
COc1ccc(-n2c(COc3ccccc3)nnc2SCC(=O)Nc2ccc3c(c2)OCO3)cc1 -9.7%
CN(C)S(=O)(=O)c1cccc(C(=O)N/N=C\c2ccco2)c1 5.39%
CCCNC(=O)Nc1ccc2c(c1)C(=O)N(C)[C@H]1CC[C@H](CC(=O)NCC3CCCCC3)O[C@@H]1CO2 12.2%

inhibition, active:
CCc1ccc(-c2nn(-c3ccccc3)cc2CSC(=N)N)cc1 52.2%
CC(C)(C)C(=O)OCc1nc(-c2ccc(O)c(O)c2)cs1 39.5%
Oc1ccc(CNc2ccccc2O)cc1 37.8%
Nc1ccc(Nc2ccccc2)cc1 46.5%
Cc1ccc(NC(=O)Cc2nc(COC(=O)C(C)NS(=O)(=O)c3ccc(C)cc3)cs2)cc1 (configuration not stated) 30%
Oc1ccc(/C=N/Nc2ccc(C(F)(F)F)cn2)cc1O 36.2%
NC(N)=N/N=C/c1ccc(OCc2ccc(Cl)cc2Cl)cc1 31.7%
COC(=O)c1oc2ccc(Br)cc2c1NC(C)=O 40.3%
OCCNc1nc(Nc2ccc(Cl)c(Cl)c2)nc2ccccc12 39.5%
O=c1ccc2c(-c3ccccc3S(=O)(=O)O)c3ccc(O)c(O)c3oc-2c1O 34%
O=C(O)c1ccccc1/C=N/Nc1ccc(S(=O)(=O)Nc2ccc(Cl)cc2)cc1[N+](=O)[O-] 43.8%
CC[C@@H]1Cc2cc(O)ccc2C2=C1c1ccc(O)cc1C[C@H]2CC 35.5%
c1ccc2sc(NN=C3CCCC3)nc2c1 37.2%
